Assay results reported in ChEMBL document CHEMBL4316593 (Eur J Med Chem, 2019).
pIC50: −log10 of the molar value. Active and inactive are the calls of the source. The calls are words filed in the database; no cut-off is given here.

What was measured:
[1] = system: U-87 MG; assay: Cell cycle arrest in human U87 cells assessed as change in CDKN1A gene expression at cytotoxic IC50 measured after 48 hrs […] relative to control; type: functional, U-87MG ATCC
How it was run: (§1)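 U87 expression profiling. Cells incubated 48hrs at 37°C, 5% CO₂ with the IC₅₀ concentration, alongside a cisplatin and an untreated control, in triplicate. RNA was isolated by one common protocol and profiled. DEGs were called with DESeq2 (q < 0.05, fold change > 1.5) and expressed as fold change versus untreated.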

[2] = system: U-87 MG; assay: Induction of apoptosis in human U87 cells assessed as decrease in caspase-3/7 activation at cytotoxic IC50 measured after 5 hrs by caspase-glo 3/7 luminescence assay relative to control; type: functional, U-87MG ATCC; parameters: scale not given: the % may be the effect or the level left
How it was run: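 Cells grown overnight in 96-well format, then given IC50 for 5 hrs at 37°C, 5% CO2, with negative, positive and blank (medium+DMSO+dye) wells. Equilibrated 30 min at room temperature, Caspase-Glo 3/7 reagent added 1:1 in the dark, luminescence read at 1 hr. Fold change = (test−blank)/(control−blank). Triplicate measurements, at least two independent experiments.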

[3] = Inhibition of RTK/PI3K/AKT/mTOR signaling in human U87 cells assessed as down regulation of COG1 gene expression at cytotoxic IC50 measured after 48 hrs relative to control; type: cell-based; conditions: U-87MG ATCC
How it was run: (§2)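 U87 cells grown in MEM with 10% FBS at 37°C, 5% CO2. Cells exposed to IC50 of test compound for 48 hrs, alongside untreated and cisplatin controls, each condition in triplicate. RNA isolated and profiled; differential expression called with DESeq2 (q-value < 0.05, fold change > 1.5), fold change versus untreated.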

[4] = Inhibition of RTK/PI3K/AKT/mTOR signaling in human U87 cells assessed as up regulation of single Ig and TIR domain containing gene expression at cytotoxic IC50 measured after 48 hrs relative to control; type: cell-based; conditions: U-87MG ATCC
[5] = Inhibition of RTK/PI3K/AKT/mTOR signaling in human U87 cells assessed as up regulation of CPLX1 gene expression at cytotoxic IC50 measured after 48 hrs relative to control; type: cell-based; conditions: U-87MG ATCC
How it was run: (§3)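 Cells were exposed for 48hrs at 37°C in humidified 5% CO₂ to the compound at its previously determined IC₅₀, with Cisplatin at its IC₅₀ and an untreated negative control alongside. Each condition was run in triplicate. RNA was isolated from all samples by the same protocol. Genes were called differentially expressed by DESeq2 at q-value < 0.05 and fold change > 1.5.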

[6] = Inhibition of RTK/PI3K/AKT/mTOR signaling in human U87 cells assessed as down regulation of ERCC3 gene expression at cytotoxic IC50 measured after 48 hrs relative to control; type: cell-based; conditions: U-87MG ATCC; how it was run: as §2
[7] = Inhibition of RTK/PI3K/AKT/mTOR signaling in human U87 cells assessed as up regulation of T-cell lymphoma invasion and metastasis 1 gene expression at cytotoxic IC50 measured after 48 hrs relative to control; type: cell-based
[8] = system: U-87 MG; assay: Cell cycle arrest in human U87 cells assessed as change in MDM2 gene expression at cytotoxic IC50 measured after 48 hrs […] relative to control; type: functional, U-87MG ATCC; how it was run: as §1
[9] = Inhibition of RTK/PI3K/AKT/mTOR signaling in human U87 cells assessed as down regulation of MAFF gene expression at cytotoxic IC50 measured after 48 hrs relative to control; type: cell-based; conditions: U-87MG ATCC; how it was run: as §3
[10] = Inhibition of RTK/PI3K/AKT/mTOR signaling in human U87 cells assessed as up regulation of TOMM22 gene expression at cytotoxic IC50 measured after 48 hrs relative to control; type: cell-based; conditions: U-87MG ATCC
[11] = Inhibition of RTK/PI3K/AKT/mTOR signaling in human U87 cells assessed as down regulation of EIF1B gene expression at cytotoxic IC50 measured after 48 hrs relative to control; type: cell-based; conditions: U-87MG ATCC; how it was run: as §2
[12] = Inhibition of RTK/PI3K/AKT/mTOR signaling in human U87 cells assessed as up regulation of TTYH3 gene expression at cytotoxic IC50 measured after 48 hrs relative to control; type: cell-based; conditions: U-87MG ATCC
[13] = Inhibition of RTK/PI3K/AKT/mTOR signaling in human U87 cells assessed as down regulation of ATP6V0D1 gene expression at cytotoxic IC50 measured after 48 hrs relative to control; type: cell-based; conditions: U-87MG ATCC; how it was run: as §2
[14] = Inhibition of RTK/PI3K/AKT/mTOR signaling in human U87 cells assessed as up regulation of ral guanine nucleotide dissociation stimulator gene expression at cytotoxic IC50 measured after 48 hrs relative to control; type: cell-based; conditions: U-87MG ATCC
[15] = system: U-87 MG; assay: Cytotoxicity against human U87 cells assessed as reduction in cell proliferation measured after 48 hrs by trypan blue dye-based cell counting analysis
[16] = Inhibition of RTK/PI3K/AKT/mTOR signaling in human U87 cells assessed as down regulation of SAFB2 gene expression at cytotoxic IC50 measured after 48 hrs relative to control; type: cell-based; conditions: U-87MG ATCC; how it was run: as §3
[17] = system: U-87 MG; assay: Cell cycle arrest in human U87 cells assessed as change in PCNA gene expression at cytotoxic IC50 measured after 48 hrs […] relative to control; type: functional, U-87MG ATCC; how it was run: as §1
[18] = system: U-87 MG; assay: Induction of apoptosis in human U87 cells assessed as change in PIDD1 gene expression at cytotoxic IC50 measured after 48 hrs […] relative to control; type: functional, U-87MG ATCC; how it was run: as §2
[19] = system: U-87 MG; assay: Induction of apoptosis in human U87 cells assessed as change in TUBA4A gene expression at cytotoxic IC50 measured after 48 hrs by […] relative to control; type: functional, U-87MG ATCC; how it was run: as §2
[20] = system: U-87 MG; assay: Induction of apoptosis in human U87 cells assessed as change in BAX gene expression at cytotoxic IC50 measured after 48 hrs […] relative to control; type: functional, U-87MG ATCC; how it was run: as §2
[21] = Inhibition of RTK/PI3K/AKT/mTOR signaling in human U87 cells assessed as down regulation of TOMM34 gene expression at cytotoxic IC50 measured after 48 hrs relative to control; type: cell-based; conditions: U-87MG ATCC; how it was run: as §3
[22] = system: LN-229; assay: Cell cycle arrest in human LN229 cells assessed as increase in accumulation at G1-phase at cytotoxic IC50 measured after 48 hrs by propidium iodide staining based fluorescence cell imaging analysis; type: functional
How it was run: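 Cell cycle by PI staining. Cells seeded at 1×10^6 and grown overnight at 37°C, 5% CO₂, then exposed for 48hrs at their IC₅₀ concentration, with DMSO and cisplatin controls. Cells were trypsinized, washed in cold PBS and fixed in 70% ethanol at 4°C for 30 min. They were stained with PI in Triton X-100/RNase for 15 min at 37°C and imaged by fluorescence microscopy. Reported as mean ± S.E.M of triplicates.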

[23] = Inhibition of RTK/PI3K/AKT/mTOR signaling in human U87 cells assessed as down regulation of WDR62 gene expression at cytotoxic IC50 measured after 48 hrs relative to control; type: cell-based; conditions: U-87MG ATCC; how it was run: as §3
[24] = system: U-87 MG; assay: Cytotoxicity against human U87 cells assessed as reduction in cell proliferation up to 200 uM by trypan blue dye-based cell counting analysis; type: functional; conditions: U-87MG ATCC, TDE = time-dependent effect
How it was run: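 U87 cells grown 24hrs, then treated for 5hrs with 0-200 μM. Viability by trypan blue exclusion; mean ± S.E.M, n = 4 per group, one-way ANOVA.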

[25] = Inhibition of RTK/PI3K/AKT/mTOR signaling in human U87 cells assessed as up regulation of USH1 protein network component harmonin gene expression at cytotoxic IC50 measured after 48 hrs relative to control; type: cell-based; conditions: U-87MG ATCC

For `CC(=O)C(=NNc1ccccc1C#N)C(C)=O`, the “fold change (FC)” value [1] was 1.296, the Activity [2] was 60.2% and the log2FC [3] was -0.632. The log2FC [4] was 0.676, the log2FC [5] was 1.75 and the log2FC [6] was -0.491. For the same compound, the log2FC [7] was 0.812, the “fold change (FC)” value [8] was 1.471 and the log2FC [9] was -1.1. For the same compound, the log2FC [10] was 0.475, the log2FC [11] was -0.906 and the log2FC [12] was 0.524. The log2FC [13] was -1.21, the log2FC [14] was 0.685 and the pIC50 [15] was 3.97. For the same compound, the log2FC [16] was -0.69, the “fold change (FC)” value [17] was 1.668 and the log2FC [18] was 2.467. It also gave a log2FC [19] of 1.583, a log2FC [20] of 2.512 and a log2FC [21] of -1.47. The Activity [22] was “Active”, the log2FC [23] was -1.86 and the Activity [24] was “Tde”. The log2FC [25] was 1.03.
